Data as given in ChEMBL document CHEMBL3102781, “Synthesis and activity of substituted heteroaromatics as positive allosteric modulators for α4β2α5 nicotinic acetylcholine receptors” (Bioorg Med Chem Lett, 2014).
Activity calls are given as the source filed them. No cut-off for these calls is given here.

Tests used:
[1] = biological target: T1, Nicotinic acetylcholine receptor alpha4/beta2/alpha5 (Homo sapiens) (UniProt P17787+P43681+P30532); experiment: Positive allosteric modulation of human alpha4beta2alpha5 nACHR expressed in HEK-tsA201 cells assessed as potentiation of nicotine-induced current at 1 uM preincubated for 15 mins followed by nicotine-treatment by fluorometric analysis; type: cell-based
Method in brief: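 In human α4β2α5 AChR HEK tsA201 cells (200,000/well, 20 h at 29 °C before testing), compound was added 15 min before nicotine. Potentiation of the nicotine response was read by membrane-potential fluorescence on a FLEXstation, with 3–4 wells averaged per point.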

[2] = biological target: T1, Nicotinic acetylcholine receptor alpha4/beta2/alpha5 (Homo sapiens); experiment: Agonist activity at human alpha4beta2alpha5 nACHR expressed in HEK-tsA201 cells by fluorometric analysis; type: cell-based
[3] = biological target: T1, Nicotinic acetylcholine receptor alpha4/beta2/alpha5 (Homo sapiens); experiment: Positive allosteric modulation of human alpha4beta2alpha5 nACHR expressed in HEK-tsA201 cells assessed as potentiation of nicotine-induced current preincubated for 15 mins followed by nicotine-treatment by fluorometric analysis relative to NS9283; type: cell-based
Method in brief: (§1)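 Human AChR subtypes were stably expressed in HEK tsA201 cells grown in DMEM with 10% FBS at 37 °C. Plating was 150,000/well for lines without α5 and 200,000/well for α5 lines, on poly-D-lysine plates. β2-containing lines were incubated 20 h at 29 °C before testing. Serial dilutions of compound were added 15 min before nicotine. Membrane-potential fluorescence was read on a FLEXstation, with 3–4 wells per point and a Hill equation fit.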

[4] = biological target: Nicotinic acetylcholine receptor alpha4/beta2/alpha5 (Homo sapiens, UniProt P17787+P30532+P43681); experiment: Positive allosteric modulation of human alpha4beta2alpha5 nACHR expressed in HEK-tsA201 cells assessed as potentiation of nicotine-induced current preincubated for 15 mins followed by nicotine-treatment by fluorometric analysis; type: cell-based; method in brief: as §1
Chain of Nicotinic acetylcholine receptor alpha4/beta2/alpha5 (P17787 whole entry): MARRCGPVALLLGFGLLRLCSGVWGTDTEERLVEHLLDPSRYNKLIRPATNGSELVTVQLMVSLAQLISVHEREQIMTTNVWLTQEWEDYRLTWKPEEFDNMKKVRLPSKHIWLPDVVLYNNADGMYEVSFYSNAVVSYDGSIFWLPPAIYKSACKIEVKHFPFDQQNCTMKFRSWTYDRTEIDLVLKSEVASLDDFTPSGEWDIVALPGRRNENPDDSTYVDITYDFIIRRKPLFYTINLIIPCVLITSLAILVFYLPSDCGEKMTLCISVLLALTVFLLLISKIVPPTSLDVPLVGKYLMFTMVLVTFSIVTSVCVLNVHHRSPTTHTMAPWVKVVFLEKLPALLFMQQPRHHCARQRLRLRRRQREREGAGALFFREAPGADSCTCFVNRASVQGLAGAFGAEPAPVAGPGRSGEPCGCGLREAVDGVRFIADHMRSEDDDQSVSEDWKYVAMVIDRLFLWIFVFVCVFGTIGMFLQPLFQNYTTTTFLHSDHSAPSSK
Chain of Nicotinic acetylcholine receptor alpha4/beta2/alpha5 (P43681 whole entry): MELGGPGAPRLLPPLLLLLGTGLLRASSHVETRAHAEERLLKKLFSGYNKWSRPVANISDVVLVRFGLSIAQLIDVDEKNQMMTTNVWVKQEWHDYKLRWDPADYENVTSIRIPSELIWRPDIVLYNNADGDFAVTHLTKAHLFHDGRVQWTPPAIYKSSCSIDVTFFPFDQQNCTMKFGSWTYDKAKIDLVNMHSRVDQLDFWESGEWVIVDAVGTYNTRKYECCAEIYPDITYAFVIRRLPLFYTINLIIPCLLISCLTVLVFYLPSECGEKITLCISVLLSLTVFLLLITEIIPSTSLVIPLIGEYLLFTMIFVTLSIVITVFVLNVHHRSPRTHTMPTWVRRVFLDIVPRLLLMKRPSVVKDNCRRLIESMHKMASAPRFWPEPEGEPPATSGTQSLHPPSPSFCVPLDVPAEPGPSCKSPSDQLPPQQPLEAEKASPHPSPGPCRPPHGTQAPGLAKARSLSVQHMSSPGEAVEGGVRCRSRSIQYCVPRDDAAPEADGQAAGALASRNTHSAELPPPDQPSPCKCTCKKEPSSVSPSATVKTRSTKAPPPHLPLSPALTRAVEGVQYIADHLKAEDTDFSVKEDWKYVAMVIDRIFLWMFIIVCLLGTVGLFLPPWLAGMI
Chain of Nicotinic acetylcholine receptor alpha4/beta2/alpha5 (P30532 whole entry): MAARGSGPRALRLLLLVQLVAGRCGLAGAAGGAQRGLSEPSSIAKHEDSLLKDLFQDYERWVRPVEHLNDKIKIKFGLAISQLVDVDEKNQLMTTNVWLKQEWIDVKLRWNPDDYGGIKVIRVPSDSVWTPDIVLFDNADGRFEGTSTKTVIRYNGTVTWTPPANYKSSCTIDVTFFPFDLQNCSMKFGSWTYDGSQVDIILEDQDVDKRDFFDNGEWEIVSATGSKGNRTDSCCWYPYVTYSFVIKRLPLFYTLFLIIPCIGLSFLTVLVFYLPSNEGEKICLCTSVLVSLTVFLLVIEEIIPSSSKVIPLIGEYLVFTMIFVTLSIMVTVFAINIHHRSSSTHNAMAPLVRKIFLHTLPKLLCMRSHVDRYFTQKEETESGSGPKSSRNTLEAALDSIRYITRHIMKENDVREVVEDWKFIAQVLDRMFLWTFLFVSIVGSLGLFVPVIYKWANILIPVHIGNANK

[5] = biological target: Nicotinic acetylcholine receptor alpha3/beta2/alpha5 (Homo sapiens) (UniProt P17787+P32297+P30532); experiment: Positive allosteric modulation of human alpha3beta2alpha5 nACHR expressed in HEK-tsA201 cells assessed as potentiation of nicotine-induced current preincubated for 15 mins followed by nicotine-treatment by fluorometric analysis; type: cell-based; method in brief: as §1
[6] = biological target: Neuronal acetylcholine receptor; alpha3/beta4 (Homo sapiens) (UniProt P30926+P32297); experiment: Positive allosteric modulation of human alpha3beta4 nACHR expressed in HEK-tsA201 cells assessed as potentiation of nicotine-induced current preincubated for 15 mins followed by nicotine-treatment by fluorometric analysis; type: cell-based; method in brief: as §1
[7] = biological target: Neuronal acetylcholine receptor; alpha3/beta2 (Homo sapiens) (UniProt P17787+P32297); experiment: Positive allosteric modulation of human alpha3beta2 nACHR expressed in HEK-tsA201 cells assessed as potentiation of nicotine-induced current preincubated for 15 mins followed by nicotine-treatment by fluorometric analysis; type: cell-based; method in brief: as §1
[8] = biological target: T2, Neuronal acetylcholine receptor; alpha4/beta2 (Homo sapiens, UniProt P17787+P43681); experiment: Positive allosteric modulation of alpha4beta2 nACHR (unknown origin); type: protein-complex assay
T2 sequence (P17787 whole entry): as the sequence (P17787 whole entry) above
T2 sequence (P43681 whole entry): as the sequence (P43681 whole entry) above

[9] = biological target: T2, Neuronal acetylcholine receptor; alpha4/beta2; experiment: Positive allosteric modulation of human alpha4beta2 nACHR expressed in HEK-tsA201 cells assessed as potentiation of nicotine-induced current preincubated for 15 mins followed by nicotine-treatment by fluorometric analysis; type: cell-based; method in brief: as §1
[10] = biological target: Nicotinic acetylcholine receptor alpha3/beta4/alpha5 (Homo sapiens) (UniProt P30926+P32297+P30532); experiment: Positive allosteric modulation of human alpha3beta4alpha5 nACHR expressed in HEK-tsA201 cells assessed as potentiation of nicotine-induced current preincubated for 15 mins followed by nicotine-treatment by fluorometric analysis; type: cell-based; method in brief: as §1
[11] = Drug uptake in mouse brain at 10 mg/kg, ip after 2 hrs; type: ADME, organism-based; parameters: dose 10 mg/kg, route intraperitoneal; conditions: read-out: Drug uptake
Method in brief: (§2)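 Mice were given 10 mg/kg by intraperitoneal injection. Plasma and brain drug levels were measured 2 h after dosing.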

[12] = Cmax in mouse at 2 mg/kg, po; type: ADME, organism-based; parameters: dose 2 mg/kg, route oral; conditions: in vivo
Method in brief: (§3)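 Mouse pharmacokinetics. Each compound was dosed 1 mg/kg IV and 2 mg/kg PO. From these the following were derived: clearance, half-life, PO AUC, PO Cmax, volume of distribution and oral bioavailability (F%).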

Mus musculus [13] = experiment: AUC in mouse at 2 mg/kg, po; type: ADME, organism-based, Plasma; parameters: dose 2 mg/kg, route oral; conditions: in vivo; method in brief: as §3
Mus musculus [14] = experiment: Volume of distribution in mouse at 1 mg/kg, iv and 2 mg/kg, po; type: ADME, organism-based; conditions: in vivo; method in brief: as §3
Mus musculus [15] = experiment: Oral bioavailability in mouse at 2 mg/kg; type: ADME, organism-based; conditions: in vivo; method in brief: as §3
[16] = Plasma concentration in mouse at 10 mg/kg, ip after 2 hrs; type: ADME, organism-based; parameters: dose 10 mg/kg, route intraperitoneal; method in brief: as §2
[17] = Half life in mouse at 1 mg/kg, iv and 2 mg/kg, po; type: ADME, organism-based; conditions: in vivo; method in brief: as §3

Activity [1]	Activity [2]	Compound	also measured
inactive	inactive	N#Cc1cccc(-n2cc(-c3cccnc3)nn2)c1	–
inactive	inactive	Cc1ccc(-n2nnc(-c3cccnc3)n2)cc1C#N	–
inactive	inactive	NC(=O)c1cccc(-n2nnc(-c3cccnc3)n2)c1	–
> 50%	inactive	Fc1ccc(-c2nc(-c3cccnc3)no2)cc1F	Emax [3]: 1.2; EC50 [4]: 1300 nM
inactive	inactive	COc1cc(OC)cc(-n2nnc(-c3cccnc3)n2)c1	–
inactive	inactive	FC(F)(F)c1cccc(-c2nc(-c3cccnc3)no2)c1	–
inactive	inactive	FC(F)(F)Oc1cccc(-c2nc(-c3cccnc3)no2)c1	–
inactive	inactive	N#Cc1cccc(-n2cnc(-c3cccnc3)n2)c1	–
inactive	inactive	c1ccc(-c2nc(-c3cccnc3)no2)cc1	–
> 50%	inactive	c1cncc(-c2nnn(-c3cccnc3)n2)c1	Emax [3]: 1.9; EC50 [4]: 700 nM
inactive	inactive	N#Cc1cccc(-n2nnc(-c3ccc(Cl)nc3)n2)c1	–
> 50%	inactive	O=[N+]([O-])c1ccc(-c2nc(-c3cccnc3)no2)cc1	Emax [3]: 0.81; EC50 [4]: 1700 nM
inactive	inactive	N#Cc1cccc(-n2nnc(-c3ccccc3)n2)c1	–
inactive	inactive	Clc1ccccc1-c1nc(-c2cccnc2)no1	–
inactive	inactive	Clc1cc(Cl)cc(-n2nnc(-c3cccnc3)n2)c1	–
> 50%	inactive	N#Cc1cccc(-c2nc(-c3cccnc3)no2)c1	Activity [5]: inactive; Activity [6]: inactive; Activity [7]: inactive; EC50 [8]: 990 nM; Activity [9]: Active; EC50 [4]: 790 nM; Activity [10]: inactive
> 50%	inactive	N#Cc1ccc(-n2nnc(-c3cccnc3)n2)cc1	Emax [3]: 0.96; EC50 [4]: 2200 nM
inactive	inactive	C[n+]1cccc(-c2nnn(-c3cccc(C#N)c3)n2)c1	–
inactive	inactive	Clc1ccccc1-n1nnc(-c2cccnc2)n1	–
inactive	inactive	N#Cc1cccc(-c2nnc(-c3cccnc3)[nH]2)c1	–
inactive	inactive	N#Cc1cccc(-n2nnc(-c3cccnc3Cl)n2)c1	–
inactive	inactive	Fc1ccc(-n2nnc(-c3cccnc3)n2)c(F)c1	–
inactive	inactive	N#Cc1cccc(-c2nc(-c3ccccn3)no2)c1	–
inactive	inactive	N#Cc1cccc(-c2ncn(-c3cccnc3)n2)c1	–

Activity [1]	Activity [2]	Compound	also measured
inactive	inactive	Clc1ccc(-c2nc(-c3cccnc3)no2)cc1	–
inactive	inactive	N#Cc1cccc(-c2cn(-c3cccnc3)nn2)c1	–
inactive	inactive	N#Cc1cccc(-c2ccn(-c3cccnc3)n2)c1	–
> 50%	inactive	N#Cc1cccc(-n2nnc(-c3cccnc3)n2)c1	Activity [5]: inactive; concentration at 2 h [11]: 4.4 µM; Emax [3]: 2.5; Activity [6]: inactive; Cmax [12]: 4.1 µM; AUC (Mus musculus [13]): 21 µM·h; Activity [7]: inactive; Vd (Mus musculus [14]): 2.7 L/kg; Activity [9]: Active; EC50 [4]: 2000 nM; Activity [10]: inactive; F (Mus musculus [15]): 100%; concentration at 2 h [16]: 11 µM; half-life [17]: 54 min
inactive	inactive	COc1ccc(OC)c(-n2nnc(-c3cccnc3)n2)c1	–
inactive	inactive	Fc1cccc(-c2nc(-c3cccnc3)no2)c1F	–
inactive	inactive	N#Cc1cccc(-c2nc(-c3ccccc3)no2)c1	–
inactive	inactive	Fc1cccc(-c2nc(-c3cccnc3)no2)c1	–
inactive	inactive	N#Cc1cccc(-n2cnc(-c3cccnc3)c2)c1	–
> 50%	inactive	c1cncc(-c2noc(-c3cccnc3)n2)c1	Emax [3]: 0.98; EC50 [4]: 1000 nM
inactive	inactive	O=[N+]([O-])c1ccccc1-c1nc(-c2cccnc2)no1	–
inactive	inactive	N#Cc1cccc(-n2nnc(-c3cncc(Cl)c3)n2)c1	–
inactive	inactive	Brc1cccc(-n2nnc(-c3cccnc3)n2)c1	–
inactive	inactive	C[n+]1cccc(-c2noc(-c3cccc(C#N)c3)n2)c1	–
inactive	inactive	N#Cc1cccc(-n2nnc(-c3cnccc3Cl)n2)c1	–
inactive	inactive	N#Cc1cccc(-n2nnc(-c3ccccn3)n2)c1	–
inactive	inactive	COc1cccc(-c2nc(-c3cccnc3)no2)c1	–
inactive	inactive	N#Cc1cccc(-n2nnc(-c3ccncc3)n2)c1	–
inactive	inactive	N#Cc1cccc(-n2ccc(-c3cccnc3)n2)c1	–
> 50%	inactive	O=[N+]([O-])c1cccc(-c2nc(-c3cccnc3)no2)c1	Emax [3]: 1.2; EC50 [4]: 690 nM
inactive	inactive	N#Cc1cccc(-c2nc(-c3ccncc3)no2)c1	–
inactive	inactive	N#Cc1cccc(-n2cc(-c3cccnc3)cn2)c1	–
inactive	inactive	N#Cc1cccc(-c2cn(-c3cccnc3)cn2)c1	–
